# Results as given in ChEMBL document CHEMBL4145497, “Discovery of 2-aminothiazolyl berberine derivatives as effectively antibacterial agents toward clinically drug-resistant Gram-negative Acinetobacter baumanii” (Eur J Med Chem, 2018).
# Activity calls are given as the source filed them. No cut-off for these calls is given here.
# How the values were obtained:
# Micrococcus luteus [1] = assay: Potency index, ratio of berberine MIC to compound MIC for antibacterial activity against Micrococcus luteus ATCC 4698; format: functional
# Staphylococcus aureus [2] = assay: Antibacterial activity against Staphylococcus aureus ATCC 25923 after 18 to 24 hrs by CLSI two fold serial dilution method; format: functional
# Bacillus subtilis = assay: Antibacterial activity against Bacillus subtilis ATCC 21216 after 18 to 24 hrs by CLSI two fold serial dilution method; format: functional
# Micrococcus luteus [3] = assay: Antibacterial activity against Micrococcus luteus ATCC 4698 after 18 to 24 hrs by CLSI two fold serial dilution method; format: functional
# Escherichia coli [4] = assay: Antibacterial activity against Escherichia coli DH52 after 18 to 24 hrs by CLSI two fold serial dilution method; format: functional
# Pseudomonas aeruginosa [5] = assay: Antibacterial activity against Pseudomonas aeruginosa ATCC 27853 after 18 to 24 hrs by CLSI two fold serial dilution method; format: functional
# Candida albicans [6] = assay: Antifungal activity against Candida albicans ATCC 76615 by CLSI two fold serial dilution method; format: functional
# Cyberlindnera jadinii = assay: Antifungal activity against Candida utilis ATCC 9950 by CLSI two fold serial dilution method; format: functional; conditions: Williopsis jadinii
# Pichia norvegensis = assay: Antifungal activity against Candida mycoderma ATCC 96918 by CLSI two fold serial dilution method; format: functional
# Aspergillus flavus [7] = assay: Antifungal activity against Aspergillus flavus ATCC 204304 by CLSI two fold serial dilution method; format: functional
# Saccharomyces cerevisiae = assay: Antifungal activity against Saccharomyces cerevisiae ATCC 9763 by CLSI two fold serial dilution method; format: functional
# Candida parapsilosis = assay: Antifungal activity against Candida parapsilosis ATCC 22019 by CLSI two fold serial dilution method; format: functional; conditions: Lodderomyces parapsilosis
# [8] = Aqueous solubility of the compound in phosphate buffer at pH 7.4 after 3 hrs by UV detection assay; format: physicochemical
# Procedure, shortened: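 Water solubility measured at physiological pH, with berberine as the control.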
# Escherichia coli [9] = assay: Potency index, ratio of norfloxacin MIC to compound MIC for antibacterial activity against Escherichia coli DH52; format: functional
# Staphylococcus aureus [10] = assay: Antibacterial activity against methicillin-resistant Staphylococcus aureus N315 after 18 to 24 hrs by CLSI two fold serial dilution method; format: functional
# Enterococcus faecalis [11] = assay: Antibacterial activity against drug-resistant Enterococcus faecalis after 18 to 24 hrs by CLSI two fold serial dilution method; format: functional
# Escherichia coli [12] = assay: Antibacterial activity against drug-resistant Escherichia coli after 18 to 24 hrs by CLSI two fold serial dilution method; format: functional
# Pseudomonas aeruginosa [13] = assay: Antibacterial activity against drug-resistant Pseudomonas aeruginosa after 18 to 24 hrs by CLSI two fold serial dilution method; format: functional
# Klebsiella pneumoniae [14] = assay: Antibacterial activity against drug-resistant Klebsiella pneumoniae after 18 to 24 hrs by CLSI two fold serial dilution method; format: functional
# Acinetobacter baumannii [15] = assay: Antibacterial activity against drug-resistant Acinetobacter baumannii after 18 to 24 hrs by CLSI two fold serial dilution method; format: functional
# Candida albicans [16] = assay: Antifungal activity against drug-resistant Candida albicans by CLSI two fold serial dilution method; format: functional
# Candida tropicalis = assay: Antifungal activity against drug-resistant Candida tropicalis by CLSI two fold serial dilution method; format: functional
# Aspergillus fumigatus = assay: Antifungal activity against drug-resistant Aspergillus fumigatus by CLSI two fold serial dilution method; format: functional
# Aspergillus flavus [17] = assay: Potency index, ratio of fluconazole MIC to compound MIC for antibacterial activity against Aspergillus flavus ATCC 204304; format: functional
# [18] = Cytotoxicity against human LO2 cells assessed as cell viability at 1.5625 to 100 ug/ml after 48 hrs by MTT assay relative to control; format: cell-based, L02; conditions: read-out: Activity
# Procedure, shortened: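 Human hepatocyte LO2 cells exposed to compound across a concentration range for 48 h; viability read by colorimetric MTT assay; standard deviation from three independent experiments.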
# Acinetobacter baumannii [19] = assay: Bactericidal activity against drug-resistant Acinetobacter baumannii assessed as reduction in number of viable bacterial load at 8 nmol/ml with in 2 hrs by time kill assay; format: functional
# Acinetobacter baumannii [20] = assay: Antibacterial activity against drug-resistant Acinetobacter baumannii at 0.7 ug/ml measured 12 hrs post 10 serial passages; format: functional, organism-based
# Acinetobacter baumannii [21] = assay: Induction of membrane permeabilization in drug-resistant Acinetobacter baumannii at 0.024 umol/ml incubated for 1 hr measured up to 120 mins by propidium iodide staining-based fluorescence spectra analysis; format: functional, organism-based
# DNA [22] = assay: Binding affinity to drug-resistant Acinetobacter baumanii DNA by UV-vis spectroscopic analysis; format: nucleic-acid assay; conditions: Acinetobacter baumannii
# Procedure, shortened: (§1)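 Genomic DNA was isolated from drug-resistant A. baumanii by spin-column extraction after proteinase K lysis at 70 °C. DNA concentration was taken from A260 using ε260 = 6600 L·mol−1·cm−1, expressed as phosphate molarity, and purity was checked by A260/A280 and gel. UV-vis spectra were recorded at a fixed DNA concentration of 8.12×10^-4 mol/L with increasing compound.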
# DNA [23] = assay: Binding affinity to drug-resistant Acinetobacter baumanii DNA assessed as hyperchromic effect up to 2.5 10^-5mol/L by UV-vis spectroscopic analysis; format: nucleic-acid assay; conditions: Acinetobacter baumannii; procedure, shortened: as §1
# DNA [24] = assay: Inhibition of neutral red binding to drug-resistant Acinetobacter baumanii DNA up to 2.5 10^-5mol/L by UV-vis spectroscopic analysis; format: nucleic-acid assay; conditions: Acinetobacter baumannii
# Procedure, shortened: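 Neutral red competition with genomic DNA from drug-resistant A. baumanii, extracted by spin column after proteinase K lysis. UV-vis absorbance near 460 nm was followed as compound concentration increased in the neutral red–DNA system.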
# DNA [25] = assay: Induction of drug-resistant Acinetobacter baumanii DNA cleavage at 50 uM after 6 hrs by ethidium bromide staining based agarose gel electrophoresis method; format: nucleic-acid assay; conditions: Acinetobacter baumannii
# Procedure, shortened: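 Spin-column-isolated genomic DNA from drug-resistant A. baumanii (1.31×10^-6 mol/L) was incubated with compound (50 μM) in 50 mM Tris-HCl/50 mM NaCl, pH 7.4, at 37 °C for 6 h. Agarose gel electrophoresis was run against DNA-alone and DNA-plus-buffer lanes.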
# Staphylococcus aureus [26] = assay: Synergistic antibacterial activity against methicillin-resistant Staphylococcus aureus N315 assessed as FIC index in presence of norfloxacin by two fold dilution checkerboard method; format: functional
# Enterococcus faecalis [27] = assay: Additive antibacterial activity against drug-resistant Enterococcus faecalis assessed as FIC index in presence of norfloxacin by two fold dilution checkerboard method; format: functional
# Escherichia coli [28] = assay: Synergistic antibacterial activity against drug-resistant Escherichia coli assessed as FIC index in presence of norfloxacin by two fold dilution checkerboard method; format: functional
# Pseudomonas aeruginosa [29] = assay: Synergistic antibacterial activity against drug-resistant Pseudomonas aeruginosa assessed as FIC index in presence of norfloxacin by two fold dilution checkerboard method; format: functional
# Klebsiella pneumoniae [30] = assay: Synergistic antibacterial activity against drug-resistant Klebsiella pneumoniae assessed as FIC index in presence of norfloxacin by two fold dilution checkerboard method; format: functional
# Acinetobacter baumannii [31] = assay: Synergistic antibacterial activity against drug-resistant Acinetobacter baumannii assessed as FIC index in presence of norfloxacin by two fold dilution checkerboard method; format: functional
# Staphylococcus aureus [32] = assay: Antibacterial activity against methicillin-resistant Staphylococcus aureus N315 after 18 to 24 hrs in presence of norfloxacin by two fold dilution checkerboard method; format: functional
# Enterococcus faecalis [33] = assay: Antibacterial activity against drug-resistant Enterococcus faecalis after 18 to 24 hrs in presence of norfloxacin by two fold dilution checkerboard method; format: functional
# Escherichia coli [34] = assay: Antibacterial activity against drug-resistant Escherichia coli after 18 to 24 hrs in presence of norfloxacin by two fold dilution checkerboard method; format: functional
# Pseudomonas aeruginosa [35] = assay: Antibacterial activity against drug-resistant Pseudomonas aeruginosa after 18 to 24 hrs in presence of norfloxacin by two fold dilution checkerboard method; format: functional
# Klebsiella pneumoniae [36] = assay: Antibacterial activity against drug-resistant Klebsiella pneumoniae after 18 to 24 hrs in presence of norfloxacin by two fold dilution checkerboard method; format: functional
# Acinetobacter baumannii [37] = assay: Antibacterial activity against drug-resistant Acinetobacter baumannii after 18 to 24 hrs in presence of norfloxacin by two fold dilution checkerboard method; format: functional
# Staphylococcus aureus [38] = assay: Potentiation of norfloxacin-mediated antibacterial activity against methicillin-resistant Staphylococcus aureus N315 assessed as norfloxacin MIC after 18 to 24 hrs by two fold dilution checkerboard method (reference value: 0.03 umol/ml); format: functional
# Enterococcus faecalis [39] = assay: Potentiation of norfloxacin-mediated antibacterial activity against drug-resistant Enterococcus faecalis assessed as norfloxacin MIC after 18 to 24 hrs by two fold dilution checkerboard method (reference value: 0.8 umol/ml); format: functional
# Escherichia coli [40] = assay: Potentiation of norfloxacin-mediated antibacterial activity against drug-resistant Escherichia coli assessed as norfloxacin MIC after 18 to 24 hrs by two fold dilution checkerboard method (reference value: 1.6 umol/ml); format: functional
# Pseudomonas aeruginosa [41] = assay: Potentiation of norfloxacin-mediated antibacterial activity against drug-resistant Pseudomonas aeruginosa assessed as norfloxacin MIC after 18 to 24 hrs by two fold dilution checkerboard method (reference value: 1.6 umol/ml); format: functional
# Klebsiella pneumoniae [42] = assay: Potentiation of norfloxacin-mediated antibacterial activity against drug-resistant Klebsiella pneumoniae assessed as norfloxacin MIC after 18 to 24 hrs by two fold dilution checkerboard method (reference value: 0.8 umol/ml); format: functional
# Acinetobacter baumannii [43] = assay: Potentiation of norfloxacin-mediated antibacterial activity against drug-resistant Acinetobacter baumannii assessed as norfloxacin MIC after 18 to 24 hrs by two fold dilution checkerboard method (reference value: 0.8 umol/ml); format: functional
# Staphylococcus aureus [44] = assay: Ratio of MIC for methicillin-resistant Staphylococcus aureus N315 in absence of norfloxacin to MIC for methicillin-resistant Staphylococcus aureus N315 in presence of norfloxacin; format: functional
# Staphylococcus aureus [45] = assay: Potentiation of norfloxacin-mediated antibacterial activity against methicillin-resistant Staphylococcus aureus N315 after 18 to 24 hrs by two fold dilution checkerboard method relative to control; format: functional
smiles,measurement,setting,value
COc1cc(/C=N/Nc2nccs2)c2c(c1OCc1ccc(F)cc1)CN1CCc3cc4c(cc3C1C2)OCO4 (stereo unspecified),Ratio,Micrococcus luteus [1],12
same,MIC,Staphylococcus aureus [2],110 µM
same,MIC,Bacillus subtilis,230 µM
same,MIC,Micrococcus luteus [3],60 µM
same,MIC,Escherichia coli [4],460 µM
same,MIC,Pseudomonas aeruginosa [5],230 µM
same,MIC,Candida albicans [6],230 µM
same,MIC,Cyberlindnera jadinii,230 µM
same,MIC,Pichia norvegensis,120 µM
same,MIC,Aspergillus flavus [7],460 µM
same,MIC,Saccharomyces cerevisiae,460 µM
same,MIC,Candida parapsilosis,30 µM
same,solubility at 3 h,[8],374 to 3190 µg/mL
CCCCCCOc1c(OC)cc(/C=N/NC(N)=S)c2c1CN1CCc3cc4c(cc3C1C2)OCO4 (stereo unspecified),Ratio,Escherichia coli [9],53
same,MIC,Staphylococcus aureus [2],130 µM
same,MIC,Staphylococcus aureus [10],130 µM
same,MIC,Bacillus subtilis,130 µM
same,MIC,Micrococcus luteus [3],250 µM
same,MIC,Enterococcus faecalis [11],30 µM
same,MIC,Escherichia coli [4],30 µM
same,MIC,Escherichia coli [12],30 µM
same,MIC,Pseudomonas aeruginosa [5],60 µM
same,MIC,Pseudomonas aeruginosa [13],60 µM
same,MIC,Klebsiella pneumoniae [14],130 µM
same,MIC,Acinetobacter baumannii [15],60 µM
same,MIC,Candida albicans [6],60 µM
same,MIC,Cyberlindnera jadinii,250 µM
same,MIC,Pichia norvegensis,250 µM
same,MIC,Aspergillus flavus [7],250 µM
same,MIC,Saccharomyces cerevisiae,500 µM
same,MIC,Candida parapsilosis,60 µM
same,MIC,Candida albicans [16],60 µM
same,MIC,Candida tropicalis,60 µM
same,MIC,Aspergillus fumigatus,130 µM
CCCCCCOc1c(OC)cc(/C=N/Nc2nccs2)c2c1CN1CCc3cc4c(cc3C1C2)OCO4 (stereo unspecified),MIC,Staphylococcus aureus [2],30 µM
same,MIC,Staphylococcus aureus [10],7 to 30 µM
same,MIC,Bacillus subtilis,120 µM
same,MIC,Micrococcus luteus [3],60 µM
same,MIC,Escherichia coli [4],60 µM
same,MIC,Pseudomonas aeruginosa [5],60 µM
same,MIC,Candida albicans [6],30 µM
same,MIC,Cyberlindnera jadinii,120 µM
same,MIC,Pichia norvegensis,30 µM
same,MIC,Aspergillus flavus [7],60 µM
same,MIC,Saccharomyces cerevisiae,60 µM
same,MIC,Candida parapsilosis,4 µM
same,Ratio,Aspergillus flavus [17],14
same,solubility at 3 h,[8],1420 µg/mL
same,viability at 48 h,[18],> 70.7%
same,Activity,Acinetobacter baumannii [19],>3 deltalog10CFU/ml
same,Activity,Acinetobacter baumannii [20],Active
same,Activity,Acinetobacter baumannii [21],Active
same,K,DNA [22],2.54 ×10³ L/mol
same,Activity,DNA [23],Active
same,inhibition,DNA [24],Active
same,Activity,DNA [25],Active
same,fractional inhibitory concentration index (FICI),Staphylococcus aureus [26],0.5
same,fractional inhibitory concentration index (FICI),Enterococcus faecalis [27],0.56
same,fractional inhibitory concentration index (FICI),Escherichia coli [28],0.31
same,fractional inhibitory concentration index (FICI),Pseudomonas aeruginosa [29],0.45
same,fractional inhibitory concentration index (FICI),Klebsiella pneumoniae [30],0.38
same,fractional inhibitory concentration index (FICI),Acinetobacter baumannii [31],0.31
same,MIC,Staphylococcus aureus [32],7 µM
same,MIC,Enterococcus faecalis [33],15 µM
same,MIC,Escherichia coli [34],30 µM
same,MIC,Pseudomonas aeruginosa [35],25 µM
same,MIC,Klebsiella pneumoniae [36],30 µM
same,MIC,Acinetobacter baumannii [37],0.5 µM
same,MIC,Staphylococcus aureus [38],6 µM
same,MIC,Enterococcus faecalis [39],50 µM
same,MIC,Escherichia coli [40],100 µM
same,MIC,Pseudomonas aeruginosa [41],50 µM
same,MIC,Klebsiella pneumoniae [42],100 µM
same,MIC,Acinetobacter baumannii [43],50 µM
same,Ratio,Staphylococcus aureus [44],4
same,fold change (FC),Staphylococcus aureus [45],4
